# Results from ChEMBL document CHEMBL1122299, “Potential cerebral perfusion agents: synthesis and evaluation of a radioiodinated vinylalkylbarbituric acid analogue” (J Med Chem, 1983).
# Experiments:
# [1] = system: Rattus norvegicus; assay: Distribution of radioactivity in heart tissue of rats at 2 mins after an intravenous injection; Value expressed as mean % injected dose, Range- 1.35-1.55; type: ADME, organism-based; conditions: in vivo
# In short: (§1)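 Female Fischer 344 rats (10–12 wk, 170–200 g; food and water ad libitum) under ether received 7.95 μCi 125I-labeled agent (sp act ~155 mCi/mmol) in pH 7.4 phosphate buffer, filtered, via lateral tail vein. Four rats per time point (2 min–1 day). Killed by cervical fracture under ether; organs excised, saline-rinsed, blotted, weighed, gamma-counted; mean % injected dose/g with range.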
# [2] = system: Rattus norvegicus; assay: Distribution of radioactivity in blood of rats at 5 mins after an intravenous injection; Value expressed as mean % injected dose, Range-0.81-1; type: ADME, organism-based; conditions: in vivo; in short: as §1
# [3] = system: Rattus norvegicus; assay: Distribution of radioactivity in lung tissue of rats at 2 mins after an intravenous injection; Value expressed as mean % injected dose, Range- 1.17-1.42; type: ADME, organism-based; conditions: in vivo; in short: as §1
# [4] = system: Rattus norvegicus; assay: Ratio between the distribution of radioactivity of brain to that of blood tissue of rats at 1 hr after an intravenous administration; type: ADME, organism-based
# In short: (§2)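 Same rats (four per time point, 2 min–1 day) after a 7.95 μCi tail-vein dose of 125I-labeled agent in pH 7.4 phosphate buffer. Brain and blood were excised, weighed and gamma-counted as % injected dose/g. The ratio compares brain to blood radioactivity and is reported as a mean.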
# [5] = system: Rattus norvegicus; assay: Distribution of radioactivity in thyroid tissue of rats at 30 mins after an intravenous injection; Value expressed as mean % injected dose, Range- 18.74-30.84; type: ADME, organism-based, Thyroid gland; conditions: in vivo, 0.5 h; in short: as §1
# [6] = system: Rattus norvegicus; assay: Distribution of radioactivity in blood of rats at 30 mins after an intravenous injection; Value expressed as mean % injected dose, Range = 0.68-1.03; type: ADME, organism-based; conditions: in vivo, 0.5 h; in short: as §1
# [7] = system: Rattus norvegicus; assay: Distribution of radioactivity in brain tissue of rats at 4 hr after an intravenous injection; Value expressed as mean % injected dose, Range- 0.03-0.04; type: ADME, organism-based; conditions: in vivo; in short: as §1
# [8] = system: Rattus norvegicus; assay: Ratio between the distribution of radioactivity of brain to that of blood tissue of rats at 5 min after an intravenous administration; type: ADME, organism-based; in short: as §2
# [9] = system: Rattus norvegicus; assay: Ratio between the distribution of radioactivity of brain to that of blood tissue of rats at 30 min after an intravenous administration; type: ADME, organism-based; conditions: 0.5 h; in short: as §2
# [10] = system: Rattus norvegicus; assay: Distribution of radioactivity in brain tissue of rats at 2 mins after an intravenous injection; Value expressed as mean % injected dose, Range- 0.77-0.97; type: ADME, organism-based; conditions: in vivo; in short: as §1
# [11] = system: Rattus norvegicus; assay: Distribution of radioactivity in blood of rats at 2 hr after an intravenous injection; Value expressed as mean % injected dose, Range = 0.71-0.87; type: ADME, organism-based; conditions: in vivo; in short: as §1
# [12] = system: Rattus norvegicus; assay: Distribution of radioactivity in thyroid tissue of rats at 4 hr after an intravenous injection; Value expressed as mean % injected dose, Range- 156-207; type: ADME, organism-based, Thyroid gland; conditions: in vivo; in short: as §1
# [13] = system: Rattus norvegicus; assay: Ratio between the distribution of radioactivity of brain to that of blood tissue of rats at 2 hr after an intravenous administration; type: ADME, organism-based; in short: as §2
# [14] = system: Rattus norvegicus; assay: Distribution of radioactivity in brain tissue of rats at 2 hr after an intravenous injection; Value expressed as mean % injected dose, Range- 0.08-0.13; type: ADME, organism-based; conditions: in vivo; in short: as §1
# [15] = system: Rattus norvegicus; assay: Distribution of radioactivity in thyroid tissue of rats at 5 mins after an intravenous injection; Value expressed as mean % injected dose, Range- 6.19-7.22; type: ADME, organism-based, Thyroid gland; conditions: in vivo; in short: as §1
# [16] = system: Rattus norvegicus; assay: Distribution of radioactivity in brain tissue of rats at 30 mins after an intravenous injection; Value expressed as mean % injected dose, Range- 0.25-0.37; type: ADME, organism-based; conditions: in vivo, 0.5 h; in short: as §1
# [17] = system: Rattus norvegicus; assay: Distribution of radioactivity in blood of rats at 4 hr after an intravenous injection; Value expressed as mean % injected dose, Range- 0.45-0.48; type: ADME, organism-based; conditions: in vivo; in short: as §1
# [18] = system: Rattus norvegicus; assay: Ratio between the distribution of radioactivity of brain to that of blood tissue of rats at 4 hr after an intravenous administration; type: ADME, organism-based; in short: as §2
# [19] = system: Rattus norvegicus; assay: Distribution of radioactivity in lung tissue of rats at 2 hr after an intravenous injection; Value expressed as mean % injected dose, Range- 0.47-0.58; type: ADME, organism-based; conditions: in vivo; in short: as §1
# [20] = system: Rattus norvegicus; assay: Distribution of radioactivity in lung tissue of rats at 30 mins after an intravenous injection; Value expressed as mean % injected dose, Range- 0.65-0.87; type: ADME, organism-based; conditions: in vivo, 0.5 h; in short: as §1
# [21] = system: Rattus norvegicus; assay: Distribution of radioactivity in lung tissue of rats at 5 mins after an intravenous injection; Value expressed as mean % injected dose, Range- 0.98-1.22; type: ADME, organism-based; conditions: in vivo; in short: as §1
# [22] = system: Rattus norvegicus; assay: Distribution of radioactivity in liver tissue of rats at 30 mins after an intravenous injection; Value expressed as mean % injected dose, Range- 0.97-1.41; type: ADME, organism-based; conditions: in vivo, 0.5 h; in short: as §1
# [23] = system: Rattus norvegicus; assay: Distribution of radioactivity in liver tissue of rats at 2 hr after an intravenous injection; Value expressed as mean % injected dose, Range- 0.42-0.62; type: ADME, organism-based; conditions: in vivo; in short: as §1
# [24] = system: Rattus norvegicus; assay: Distribution of radioactivity in heart tissue of rats at 5 mins after an intravenous injection; Value expressed as mean % injected dose, Range- 1.13-1.29; type: ADME, organism-based; conditions: in vivo; in short: as §1
# [25] = system: Rattus norvegicus; assay: Distribution of radioactivity in heart tissue of rats at 30 mins after an intravenous injection; Value expressed as mean % injected dose, Range- 0.55-0.82; type: ADME, organism-based; conditions: in vivo, 0.5 h; in short: as §1
# [26] = system: Rattus norvegicus; assay: Distribution of radioactivity in brain tissue of rats at 5 mins after an intravenous injection; Value expressed as mean % injected dose, Range- 0.74-0.94; type: ADME, organism-based; conditions: in vivo; in short: as §1
# [27] = system: Rattus norvegicus; assay: Ratio between the distribution of radioactivity of brain to that of blood tissue of rats at 1 day after an intravenous administration; type: ADME, organism-based; conditions: 24 h; in short: as §2
# [28] = system: Rattus norvegicus; assay: Distribution of radioactivity in liver tissue of rats at 1 day after an intravenous injection; Value expressed as mean % injected dose, Range- 0.02-0.02; type: ADME, organism-based; conditions: in vivo, 24 h; in short: as §1
# [29] = system: Rattus norvegicus; assay: Distribution of radioactivity in lung tissue of rats at 1 hr after an intravenous injection; Value expressed as mean % injected dose, Range- 0.66-0.77; type: ADME, organism-based; conditions: in vivo; in short: as §1
# [30] = system: Rattus norvegicus; assay: Distribution of radioactivity in heart tissue of rats at 1 hr after an intravenous injection; Value expressed as mean % injected dose, Range- 0.5-0.63; type: ADME, organism-based; conditions: in vivo; in short: as §1
# [31] = system: Rattus norvegicus; assay: Ratio between the distribution of radioactivity of brain to that of blood tissue of rats at 2 min after an intravenous administration; type: ADME, organism-based; in short: as §2
# [32] = system: Rattus norvegicus; assay: Distribution of radioactivity in thyroid tissue of rats at 1 day after an intravenous injection; Value expressed as mean % injected dose, Range- 406-499; type: ADME, organism-based, Thyroid gland; conditions: in vivo, 24 h; in short: as §1
# [33] = system: Rattus norvegicus; assay: Distribution of radioactivity in heart tissue of rats at 1 day after an intravenous injection; Value expressed as mean % injected dose, Range- 0.02-0.02; type: ADME, organism-based; conditions: in vivo, 24 h; in short: as §1
# [34] = system: Rattus norvegicus; assay: Distribution of radioactivity in liver tissue of rats at 4 hr after an intravenous injection; Value expressed as mean % injected dose, Range- 0.19-0.23; type: ADME, organism-based; conditions: in vivo; in short: as §1
# [35] = system: Rattus norvegicus; assay: Distribution of radioactivity in heart tissue of rats at 2 hr after an intravenous injection; Value expressed as mean % injected dose, Range- 0.24-0.38; type: ADME, organism-based; conditions: in vivo; in short: as §1
# [36] = system: Rattus norvegicus; assay: Distribution of radioactivity in thyroid tissue of rats at 2 mins after an intravenous injection; Value expressed as mean % injected dose, Range- 6.65-8.0.8; type: ADME, organism-based, Thyroid gland; conditions: in vivo; in short: as §1
# [37] = system: Rattus norvegicus; assay: Distribution of radioactivity in blood of rats at 1 hr after an intravenous injection; Value expressed as mean % injected dose, Range-0.9-1.03; type: ADME, organism-based; conditions: in vivo; in short: as §1
# [38] = system: Rattus norvegicus; assay: Distribution of radioactivity in lung tissue of rats at 4 hr after an intravenous injection; Value expressed as mean % injected dose, Range- 0.28-0.31; type: ADME, organism-based; conditions: in vivo; in short: as §1
# [39] = system: Rattus norvegicus; assay: Distribution of radioactivity in brain tissue of rats at 1 day after an intravenous injection; Value expressed as mean % injected dose, Range- 0.007-0.008; type: ADME, organism-based; conditions: in vivo, 24 h; in short: as §1
# [40] = system: Rattus norvegicus; assay: Distribution of radioactivity in liver tissue of rats at 1 hr after an intravenous injection; Value expressed as mean % injected dose, Range- 0.71-0.93; type: ADME, organism-based; conditions: in vivo; in short: as §1
# [41] = system: Rattus norvegicus; assay: Distribution of radioactivity in lung tissue of rats at 1 day after an intravenous injection; Value expressed as mean % injected dose, Range- 0.02-0.03; type: ADME, organism-based; conditions: in vivo, 24 h; in short: as §1
# [42] = system: Rattus norvegicus; assay: Distribution of radioactivity in heart tissue of rats at 4 hr after an intravenous injection; Value expressed as mean % injected dose, Range- 0.16-0.2; type: ADME, organism-based; conditions: in vivo; in short: as §1
# [43] = system: Rattus norvegicus; assay: Distribution of radioactivity in blood of rats at 2 mins after an intravenous injection; Value expressed as mean % injected dose, Range = 0.88-1.15; type: ADME, organism-based; conditions: in vivo; in short: as §1
# [44] = system: Rattus norvegicus; assay: Distribution of radioactivity in liver tissue of rats at 2 mins after an intravenous injection; Value expressed as mean % injected dose, Range- 2.91-3.53; type: ADME, organism-based; conditions: in vivo; in short: as §1
# [45] = system: Rattus norvegicus; assay: Distribution of radioactivity in brain tissue of rats at 1 hr after an intravenous injection; Value expressed as mean % injected dose, Range- 0.18-0.22; type: ADME, organism-based; conditions: in vivo; in short: as §1
# [46] = system: Rattus norvegicus; assay: Distribution of radioactivity in thyroid tissue of rats at 2 hr after an intravenous injection; Value expressed as mean % injected dose, Range- 92-159; type: ADME, organism-based, Thyroid gland; conditions: in vivo; in short: as §1
# [47] = system: Rattus norvegicus; assay: Distribution of radioactivity in liver tissue of rats at 5 mins after an intravenous injection; Value expressed as mean % injected dose, Range- 2.49-2.82; type: ADME, organism-based; conditions: in vivo; in short: as §1
# [48] = system: Rattus norvegicus; assay: Distribution of radioactivity in blood of rats at 1 day after an intravenous injection; Value expressed as mean % injected dose, Range- 0.03-0.03; type: ADME, organism-based; conditions: in vivo, 24 h; in short: as §1
structure (smiles),measurement,setting,value
CCC1(CCC/C=C/I)C(=O)NC(=O)NC1=O,Activity,[1],1.49
same,Activity,[2],0.9
same,Activity,[3],1.31
same,Ratio,[4],0.2
same,Activity,[5],26.16
same,Activity,[6],0.92
same,Activity,[7],0.03
same,Ratio,[8],0.91
same,Ratio,[9],0.36
same,Activity,[10],0.83
same,Activity,[11],0.76
same,Activity,[12],178
same,Ratio,[13],0.14
same,Activity,[14],0.1
same,Activity,[15],6.84
same,Activity,[16],0.33
same,Activity,[17],0.46
same,Ratio,[18],0.07
same,Activity,[19],0.52
same,Activity,[20],0.79
same,Activity,[21],1.08
same,Activity,[22],1.21
same,Activity,[23],0.5
same,Activity,[24],1.23
same,Activity,[25],0.71
same,Activity,[26],0.82
same,Ratio,[27],0.26
same,Activity,[28],0.02
same,Activity,[29],0.72
same,Activity,[30],0.56
same,Ratio,[31],0.83
same,Activity,[32],434
same,Activity,[33],0.02
same,Activity,[34],0.21
same,Activity,[35],0.33
same,Activity,[36],7.64
same,Activity,[37],0.97
same,Activity,[38],0.29
same,Activity,[39],0.007
same,Activity,[40],0.82
same,Activity,[41],0.02
same,Activity,[42],0.18
same,Activity,[43],1
same,Activity,[44],3.19
same,Activity,[45],0.19
same,Activity,[46],130
same,Activity,[47],2.69
same,Activity,[48],0.03
